Sampled rows, rich in hits. Any-hit rate of the full collection: about 2.4%.
SF-1 act: activators of human SF-1, primary screen, cell-based, CHO-K1, Gal4-SF-1 LBD, luciferase luminescence; Steroidogenic factor 1 (Homo sapiens), Q13285; CHO-K1 Gal4-SF-1 LBD luciferase reporter; % increase over DMSO SF-1-specific signal; activation, % at 10 µM; 65,000 tested, 1.9% active; AID 522, 2006;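 active means activation above the mean activation of all tested compounds plus 3 SD, cut at about 50% in these data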
Target sequence (Q13285 whole entry, looked up, the tested form may be a part): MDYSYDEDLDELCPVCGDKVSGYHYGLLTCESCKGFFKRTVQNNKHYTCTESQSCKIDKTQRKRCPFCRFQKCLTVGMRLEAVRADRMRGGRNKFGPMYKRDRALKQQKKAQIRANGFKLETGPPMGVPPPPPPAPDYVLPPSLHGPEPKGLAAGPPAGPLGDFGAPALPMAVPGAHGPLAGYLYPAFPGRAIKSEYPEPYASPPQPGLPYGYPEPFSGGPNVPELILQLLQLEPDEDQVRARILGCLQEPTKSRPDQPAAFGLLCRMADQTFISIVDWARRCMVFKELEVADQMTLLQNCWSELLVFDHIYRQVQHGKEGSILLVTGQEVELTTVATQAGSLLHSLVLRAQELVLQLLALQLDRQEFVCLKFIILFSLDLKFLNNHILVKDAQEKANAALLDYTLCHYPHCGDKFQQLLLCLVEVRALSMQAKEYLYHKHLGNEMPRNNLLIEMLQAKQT
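System: CHO-K1 cells with Gal4–hSF-1 LBD chimera plus Gal4-driven luciferase; quantity: 4,000 CHO-K1 cells per well; compound: one dose, 10 µM compound, 1% DMSO; times: 20 h compound treatment, 37 °C; measured by: SteadyLite luciferase luminescence; read-out: percent activation versus DMSO; benchmarks: DMSO and mock-transfected background; replicates: one test per compound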
Ec RNAP inh: E. coli RNAP inhibitors, biochemical; E. coli RNA polymerase, fluorescence transcription assay; inhibition, %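 (tested at 10 µM)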; 62,000 tested, 0.2% active; AID 559, 2006; in the data active means inhibition above about 20%
RORa activator: activators of orphan receptor RORA, primary screen, cell-based, luminescence; AID 560, 2006; 65,000 tested, 1.5% active; activation, % at 10 µM; Nuclear receptor ROR-alpha (Homo sapiens), P35398; CHO-K1 Gal4-RORA LBD luciferase reporter; percent increase over mock-subtracted basal signal;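 active means activation above the mean of all tested compounds plus 3 SD, cut at about 49% in these data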
MMP13 inh: human MMP13 inhibitors, primary screen, biochemical, FRET peptide cleavage. MMP-13 fTHP FRET cleavage, Mca fluorescence. inhibition, % at 4 µM. 65,000 tested, 0.07% active;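 active means inhibition above the mean of compound-free control plate wells plus 3 SD, cut at about 14% in these data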
AP complement: alternative complement pathway inhibitors, primary screen, biochemical, ELISA, human serum, orthogonally pooled compounds; LPS-coated ELISA, C3 deposition; tested in compound mixtures; inhibition, % at 5 µM; 62,000 tested, 0.08% active;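 active means inhibition above 30% in each of the two pooled mixtures holding the compound, so the lower value exceeds 30%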
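Assay system: human serum alternative complement pathway, C3 deposition on LPS-coated wells; Dosing: 5 µM per compound in ten-compound mixtures; Detection: Anti-C3 ELISA, OD 450 nm; Buffer or medium: Mg2+-EGTA GVB++ buffer containing human serum at 1:15 dilution; Timing: 1 h at 37 °C; Replication: two different pools per compound.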
HePTP inhibitor: inhibitors of human HePTP phosphatase, primary screen, biochemical, absorbance, leukemia target | recombinant HePTP phosphatase activity, OD absorbance | inhibition, % at 20 µM | 110,000 tested, 0.64% active | AID 521, 2006; in the data active means inhibition above about 50%
A number is an active result; i = inactive; nt = no result given.

SMILES	SF-1 act	Ec RNAP inh	RORa activator	MMP13 inh	AP complement	HePTP inhibitor
CCOC(=O)c1sc(NC(=O)c2ccccc2[N+](=O)[O-])nc1C	nt	nt	nt	nt	nt	i
NNC(=O)COc1ccccc1-c1ccccc1	nt	nt	nt	nt	nt	i
CC1=CC(C)=Nc2ccc(C)cc2N1	76	i	58	i	i	i
CC(=O)NC1=NC(=O)/C(=C\c2ccc(Br)o2)S1	nt	nt	nt	nt	nt	102
c1ccc(N2CCN(c3nc4cc5c(cc4s3)OCO5)CC2)cc1	55	i	70	i	i	i
COC(=O)C1=C(N)Oc2cc(C)n(CC3CCCO3)c(=O)c2C1c1ccccc1OC (configuration not stated)	i	i	i	i	i	i
CCCCC1CCC(c2nc(-c3cccnc3)no2)CC1 (configuration not stated)	i	i	i	i	i	i
Cc1cccc(NC(=O)c2ccc3ccccc3n2)c1	nt	nt	nt	nt	nt	i
Cc1cccc(C)c1NC(=O)c1ccc(I)cc1	nt	nt	nt	nt	nt	i
O=C(Nc1cc(Cl)cc(Cl)c1)c1cccc(Cl)c1Cl	nt	nt	nt	nt	nt	i
CCOc1cccc2c1N(C(=O)c1ccc(C)cc1)C(C)(C)C(=S)C2=C1SC(C(=O)OC)=C(C(=O)OC)S1	nt	nt	nt	nt	nt	i
Cc1ccc(C(=O)CSc2nnc(-c3ccco3)n2Cc2ccccc2)cc1	i	i	i	i	i	i
CCOC(=O)c1sc(NC(=O)c2ccc(Br)o2)nc1C	nt	nt	nt	nt	nt	i
CCN(CC)c1ccc(NC(=O)c2ccc(Br)o2)cc1	i	i	102	i	i	i
Cc1cc2c(cc(C(=O)OCC(=O)NCc3cccs3)n2C(C)C)o1	i	i	57	i	i	i
O=C(CCC1CCCCC1)NCCc1ccccc1	nt	nt	nt	nt	nt	i
Cc1nn(C2CCCCC2)c(N)c1C#N	nt	nt	nt	nt	nt	i
O=c1c2c(nc3cc(-c4ccco4)[nH]n13)CCS2	nt	nt	nt	nt	nt	100
CCOC(=O)Cn1nnnc1CN(Cc1ccccc1)Cc1cc2cc(CC)ccc2[nH]c1=O	i	i	58	i	i	i
Cc1cc(Br)c2c(c1)=C(c1sc(N3CCCCCC3)nc1O)C(=O)N=2	50	i	i	i	i	i
Cc1nn(C(=O)c2cccs2)c(N)c1-c1ccccc1	54	i	57	i	i	i
Cc1nc2c(cc(Oc3ccc(S(=O)(=O)N4CCOCC4)cn3)c3ccsc32)s1	53	i	i	i	i	i
CCc1ccc(Nc2cc(=O)n(C3CCCCC3)c(=O)[nH]2)cc1	52	i	i	i	i	i
NS(=O)(=O)c1ccc(CNC(=O)c2ccc(Cl)cc2)cc1	nt	nt	nt	nt	nt	i
COc1ccccc1NC(=O)Nc1nnc(C(C)C)s1	53	i	i	i	i	i
SMILES	SF-1 act	Ec RNAP inh	RORa activator	MMP13 inh	AP complement	HePTP inhibitor
CC(C)(C)c1ccc(C(=O)N2CCN(C/C=C/c3ccccc3)CC2)cc1	nt	nt	nt	nt	nt	i
CN(C)/C=N/c1ncnc2c1cnn2-c1ccc(C(F)(F)F)cn1	82	i	i	i	i	i
CCc1ccc(N2C(=O)/C(=C/c3ccc(I)o3)C(=O)NC2=S)cc1	nt	nt	nt	nt	nt	105
O=C(c1ccc(Cl)cc1Cl)N1CCN(c2nc3ccc([N+](=O)[O-])cc3s2)CC1	nt	nt	nt	nt	nt	i
Cc1ccccc1C(=O)Nc1ccc(Br)cn1	82	i	67	i	i	i
COc1cccc2cc(C(=O)Nc3ccc(S(N)(=O)=O)cc3)c(=O)oc12	nt	nt	nt	nt	nt	i
CC(=O)c1c(C)nn(C(=O)c2cccs2)c1C	i	i	i	i	i	i
CCOc1ccc(N2C(=O)NC(=O)/C(=C\c3ccc(I)o3)C2=O)cc1	nt	nt	nt	nt	nt	i
CCN(CC)C(=O)c1cc(-c2ccc(Br)cc2)on1	56	i	i	i	i	i
Cc1ccsc1C(=O)OCC(=O)NCC1CCCO1 (configuration not stated)	i	i	i	i	i	i
CC(C)(C)c1cc(NC(=O)C2CCCO2)no1 (configuration not stated)	70	i	i	i	i	i
CCCN1C(=O)/C(=C2\SC(=S)N(CCC(=O)O)C2=O)c2ccccc21	nt	nt	nt	nt	nt	i

Source: PubChem (several laboratories)
